Data published in ChEMBL document CHEMBL1157101, “A series of alpha-heterocyclic carboxaldehyde thiosemicarbazones inhibit topoisomerase IIalpha catalytic activity” (J Med Chem, 2010).
pIC50: −log10 of the molar value. Active and inactive are the calls of the source. The rule behind the calls is not given here.

Assays:
Type in all cases: functional, cell-based
[1] = Antiproliferative activity against human K562/A02 cells after 72 hrs by sulforhodamine B assay; details: K562/A02, 72 h, in the assay text read “MTT assay” for “sulforhodamine B assay”
How it was run: (§1)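 Cells seeded and exposed in triplicate to graded compound concentrations for 72 h. Suspension cells read by MTT conversion to coloured product; adherent cells read by sulforhodamine B. IC50 (50% growth inhibition versus untreated control) derived by the Logit method.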

[2] = test system: A549; test: Antiproliferative activity against human A549 cells after 72 hrs by sulforhodamine B assay; details: A549, 72 h; how it was run: as §1
[3] = test system: HT-29; test: Cell cycle arrest in human HT-29 cells pretreated with aphidicolin for 1 hr assessed as accumulation at G1/S phase after 24 hrs by flow cytometry in presence of nocdazole
How it was run: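 HT-29 cells stained with propidium iodide; cell-cycle distribution determined by flow cytometry.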

[4] = test system: HT-29; test: Inhibition of DNA synthesis in human HT-29 cells measured at 0.25 to 1 uM by BrdU incorporation assay
How it was run: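 HT-29 cells; DNA synthesis measured by BrdU incorporation with flow detection.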

CN(C)C(=S)N/N=C/c1ccc2ccccc2n1
pIC50 [1]: 7.22 | pIC50 [2]: 6.35 | Activity [3]: inactive | inhibition [4]: Dose-dependent effect
